pIC50: −log10 of the molar value.
Tests used:
[1] = Bioavailability in mouse (nude) using 20% aqueous hydroxypropyl-beta-cyclodextrin (HPbetaCD) as vehicle 25 mg/kg; format: ADME, organism-based; details: in vivo; for bioavailability: nude
[2] = Area under curve was determined using 20%aqueous hydroxypropyl-beta-cyclodextrin (HPbetaCD) as vehicle. Compound was administered intravenously to nude mice at a dose of 25 mg/kg; format: ADME, organism-based; design: dose 25 mg/kg, route intravenous; details: mouse, in vivo, iv
How it was run: (§1)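 Nude mice were dosed at 25 mpk, intravenously or orally as the line states, in 20% aqueous hydroxypropyl-β-cyclodextrin or 0.4% aqueous methyl cellulose. Serum was sampled over 24 h. Each time point came from sera of different animals.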

[3] = Maximum concentration (Cmax) using 20%aqueous hydroxypropyl-beta-cyclodextrin (HPbetaCD) as vehicle. compound was administered intravenously to nude mice at a dose of 25 mg/kg; format: ADME, organism-based; design: dose 25 mg/kg, route intravenous; details: mouse, in vivo, iv; how it was run: as §1
[4] = Maximum concentration (Cmax) using 20%aqueous hydroxypropyl-beta-cyclodextrin (HPbetaCD) as vehicle. compound was administered orally to nude mice at a dose of 25 mg/kg; format: ADME, organism-based; design: dose 25 mg/kg, route oral; details: mouse, in vivo, po; how it was run: as §1
[5] = biological target: T1, Protein farnesyltransferase (Homo sapiens, UniProt P49354+P49356); assay: Effect on Ras processing in Cos-1 monkey kidney cells expressing either H-Ras-Val 12-CVLS or H-Ras-Val12.; format: functional, cell-based, Cercopithecidae
How it was run: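 Ras processing was tested in Cos-1 monkey kidney cells transiently expressing H-Ras-Val12-CVLS or H-Ras-Val12. IC50 values are single-point determinations.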

[6] = biological target: T1, Protein farnesyltransferase; assay: Inhibition of [3H]FPP incorporation into His6-H-Ras-CVLS by farnesyl transferase; format: protein-complex assay
[7] = Half life was administered by using 20%aqueous hydroxypropyl-beta-cyclodextrin (HPbetaCD) as vehicle to nude mice at a dose of 25mpk,; format: ADME, organism-based; details: mouse, in vivo, 25 mg/kg
[8] = Area under curve was determined using 20%aqueous hydroxypropyl-beta-cyclodextrin (HPbetaCD) as vehicle. Compound was administered orally to nude mice at a dose of 25 mg/kg; format: ADME, organism-based; design: dose 25 mg/kg, route oral; details: mouse, in vivo, po; how it was run: as §1
NIH-3T3 (Mus musculus) [9] = assay: inhibition of tumor colony formation in soft agar
[10] = Area under curve was determined using 20%aqueous hydroxypropyl-beta-cyclodextrin (HPbetaCD) as vehicle. Compound was administered orally to nude mice at a dose of 25 mg/kg (Run time = 7 hr); format: ADME, organism-based; design: dose 25 mg/kg, route oral; details: mouse, in vivo, po
How it was run: (§2)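 Nude mice received 25 mpk in 20% aqueous hydroxypropyl-β-cyclodextrin, by the route the line gives. Serum was collected over a shortened 7-h run rather than 24 h. Each time point used sera from different animals.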

[11] = biological target: T1, Protein farnesyltransferase; assay: Inhibitory activity against Hras Farnesyltransferase (FPT).; format: protein-complex assay
[12] = Area under curve was determined using 20%aqueous hydroxypropyl-beta-cyclodextrin (HPbetaCD) as vehicle. Compound was administered orally to nude mice at a dose of 25 mg/kg (run time 7 hr); format: ADME, organism-based; design: dose 25 mg/kg, route oral; details: mouse, in vivo, po; how it was run: as §2
[13] = Area under curve was determined using 20%aqueous hydroxypropyl-beta-cyclodextrin (HPbetaCD) as vehicle. Compound was administered intravenously to nude mice at a dose of 25 mg/kg (run time 7 hr); format: ADME, organism-based; design: dose 25 mg/kg, route intravenous; details: mouse, in vivo, iv; how it was run: as §2
[14] = Percent bioavailability was administered by using 0.4% Methyl cellulose (MC) as vehicle to nude mice at a dose of 25 mg/kg (micronized sample); format: ADME, organism-based; details: mouse, in vivo, read-out: Bioavailabiility
How it was run: (§3)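 A micronized sample was given orally at 25 mpk to nude mice in 0.4% aqueous methyl cellulose. Serum was collected over 24 h, with separate animals for each time point.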

[15] = Bioavailability in mouse (nude) (dose 0.4% Methylcellulose (MC) as vehicle 25 mg/kg); format: ADME, organism-based; details: in vivo
[16] = Maximum concentration (Cmax) using 0.4% Methyl cellulose (MC) as vehicle. compound was administered intravenously to nude mice at a dose of 25 mg/kg; format: ADME, organism-based; design: dose 25 mg/kg, route intravenous; details: mouse, in vivo, iv; how it was run: as §1
[17] = Maximum concentration (Cmax) using 0.4% Methyl cellulose (MC) as vehicle. compound was administered orally to nude mice at a dose of 25 mg/kg; format: ADME, organism-based; design: dose 25 mg/kg, route oral; details: mouse, in vivo, po; how it was run: as §1
[18] = Maximum concentration (Cmax) using 0.4% Methyl cellulose (MC) as vehicle. compound was administered orally to nude mice at a dose of 25 mg/kg (micronized sample); format: ADME, organism-based; design: dose 25 mg/kg, route oral; details: mouse, in vivo, po; how it was run: as §3
[19] = Area under curve was determined using 0.4% Methyl cellulose (MC) as vehicle. Compound was administered intravenously to nude mice at a dose of 25 mg/kg; format: ADME, organism-based; design: dose 25 mg/kg, route intravenous; details: mouse, in vivo, iv; how it was run: as §1
[20] = Area under curve was determined using 0.4% Methyl cellulose (MC) as vehicle. Compound was administered orally to nude mice at a dose of 25 mg/kg; format: ADME, organism-based; design: dose 25 mg/kg, route oral; details: mouse, in vivo, po; how it was run: as §1
[21] = Area under curve was determined using 0.4% Methyl cellulose (MC) as vehicle. Compound was administered orally to nude mice at a dose of 25 mg/kg (micronized sample); format: ADME, organism-based; design: dose 25 mg/kg, route oral; details: mouse, in vivo, po; how it was run: as §3
[22] = biological target: T1, Protein farnesyltransferase; assay: Inhibition of Hras Farnesyl protein transferase (FPT); format: protein-complex assay
NIH-3T3 (Mus musculus) [23] = assay: Inhibition of tumor colony formation in soft agar
[24] = Half life was administered by using 0.4% Methyl cellulose (MC) as vehicle to nude mice at a dose of 25mpk; details: mouse, in vivo, 25 mg/kg

Compound	bioavailability [1] [%]	AUC [2] [ng·h/mL]	Cmax [3] [µM]	Cmax [4] [µM]	pIC50 [5]	pIC50 [6]	half-life [7] [h]	AUC [8] [ng·h/mL]	pIC50 (NIH-3T3 (Mus musculus) [9])	other results
NC(=O)CN1CCC(CC(=O)N2CCC([C@H]3c4ncc(Br)cc4CCc4cc(Cl)cc(Br)c43)CC2)CC1	60.2	20300	30	1.94	8.22	8.68	4	12200	7.15	–
CN(C)C(=O)C(=O)N1CCC(CC(=O)N2CCC([C@H]3c4ncc(Br)cc4CCc4cc(Cl)cc(Br)c43)CC2)CC1	30	7530	26.3	3.2	8.00	–	1.04	–	6.92	AUC at 7 h [10]: 2260 ng·h/mL
NC(=O)C(=O)N1CCC(CC(=O)N2CCC([C@H]3c4ncc(Br)cc4CCc4cc(Cl)cc(Br)c43)CC2)CC1	–	27100	26.2	7.1	> 8.00	–	1.1	45000	7.07	F [1]: 166%; pIC50 [11]: 8.57
O=C(CC1CCN(C(=O)Cn2cncn2)CC1)N1CCC([C@H]2c3ncc(Br)cc3CCc3cc(Cl)cc(Br)c32)CC1	19.5	–	22.6	2.15	> 8.00	–	0.28	–	6.96	AUC at 7 h [12]: 1970 ng·h/mL; AUC at 7 h [13]: 10100 ng·h/mL
NC(=O)CNC(=O)N1CCC(CC(=O)N2CCC([C@H]3c4ncc(Br)cc4CCc4cc(Cl)cc(Br)c43)CC2)CC1	–	–	–	–	7.60	9.05	–	–	6.48	–
O=C(CC1CCN(C(=O)c2ccc[n+]([O-])c2)CC1)N1CCC([C@H]2c3ncc(Br)cc3CCc3cc(Cl)cc(Br)c32)CC1	113	62000	52.3	16.2	8.15	–	1.42	70100	–	bioavailability [14]: 9.28%; bioavailability [15]: 5.81%; Cmax [16]: 52.3 µM; Cmax [17]: 0.75 µM; Cmax [18]: 2.27 µM; AUC [19]: 62000 ng·h/mL; AUC [20]: 3600 ng·h/mL; AUC [21]: 5750 ng·h/mL; pIC50 [22]: 8.68; pIC50 (NIH-3T3 (Mus musculus) [23]): 6.78
O=C(CC1CCN(C(=O)Cn2cccc2)CC1)N1CCC([C@H]2c3ncc(Br)cc3CCc3cc(Cl)cc(Br)c32)CC1	–	–	–	–	8.05	–	–	–	6.34	pIC50 [11]: 8.37
O=C(CC1CCN(CC(=O)N2CCOCC2)CC1)N1CCC([C@H]2c3ncc(Br)cc3CCc3cc(Cl)cc(Br)c32)CC1	–	–	–	–	7.60	8.28	–	–	7.00	–
CCOC(=O)CNC(=O)N1CCC(CC(=O)N2CCC([C@H]3c4ncc(Br)cc4CCc4cc(Cl)cc(Br)c43)CC2)CC1	–	–	–	–	–	–	–	–	6.51	–
CN(C)S(=O)(=O)N1CCC(CC(=O)N2CCC([C@H]3c4ncc(Br)cc4CCc4cc(Cl)cc(Br)c43)CC2)CC1	1.7	5950	30	0.49	8.05	8.11	1.3	100	7.00	–
O=C(CC1CCN(C(=O)c2cc[n+]([O-])cc2)CC1)N1CCC([C@H]2c3ncc(Br)cc3CCc3cc(Cl)cc(Br)c32)CC1	115	13700	19.8	9.81	–	–	1.2	15700	–	bioavailability [15]: 14.6%; Cmax [16]: 19.8 µM; Cmax [17]: 1.07 µM; AUC [19]: 13700 ng·h/mL; AUC [20]: 2000 ng·h/mL
N#CCC(=O)N1CCC(CC(=O)N2CCC([C@H]3c4ncc(Br)cc4CCc4cc(Cl)cc(Br)c43)CC2)CC1	–	–	–	–	> 8.00	–	–	–	–	bioavailability [15]: 8.6%; Cmax [16]: 23.4 µM; Cmax [17]: 0.33 µM; AUC [19]: 4090 ng·h/mL; AUC [20]: 350 ng·h/mL; pIC50 (NIH-3T3 (Mus musculus) [23]): 6.92; half-life [24]: 0.76 h
